From ChEMBL document CHEMBL1123904, “Synthesis, structure, and biological activity of certain 2-deoxy-beta-D-ribo-hexopyranosyl nucleosides and nucleotides” (J Med Chem, 1987)

Assays:
Human alphaherpesvirus 2 = assay: In vitro antiviral activity Virus rating (VR) determined by comparing CPE development in drug-treated cells (T) and virus control cells (C) against, Herpes simplex virus-2; assay type: functional
Procedure, shortened: (§1)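 Vero (African green monkey kidney) cells in 10% FBS DMEM, seeded 4 × 10^4 cells/well, confluent over 24 h at 37 °C, 5% CO2. Virus (amount giving full monolayer destruction in 72 h; HSV-2 strain 333, measles Edmonston, para 3 C243) adsorbed 30 min. Compound added after adsorption at seven 0.5-log steps, final 5 × 10^-6 to 5 × 10^-3 M. Duplicate infected wells, single uninfected wells for toxicity.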

Measles morbillivirus = assay: In vitro antiviral activity Virus rating (VR) determined by comparing CPE development in drug-treated cells (T) and virus control cells (C) against, measles; assay type: functional; procedure, shortened: as §1
Human respirovirus 3 = assay: In vitro antiviral activity Virus rating (VR) determined by comparing CPE development in drug-treated cells (T) and virus control cells (C) against, parainfluenza type 3 (para 3); assay type: functional; procedure, shortened: as §1
Vaccinia virus = assay: In vitro antiviral activity Virus rating (VR) determined by comparing CPE development in drug-treated cells (T) and virus control cells (C) against, Vaccinia virus; assay type: functional, Orthopoxvirus vaccinia
Adenosine deaminase = target: T1, Adenosine deaminase (Bos taurus, UniProt P56658); assay: Ability to inhibit adenosine deaminase
T1 sequence (P56658 whole entry): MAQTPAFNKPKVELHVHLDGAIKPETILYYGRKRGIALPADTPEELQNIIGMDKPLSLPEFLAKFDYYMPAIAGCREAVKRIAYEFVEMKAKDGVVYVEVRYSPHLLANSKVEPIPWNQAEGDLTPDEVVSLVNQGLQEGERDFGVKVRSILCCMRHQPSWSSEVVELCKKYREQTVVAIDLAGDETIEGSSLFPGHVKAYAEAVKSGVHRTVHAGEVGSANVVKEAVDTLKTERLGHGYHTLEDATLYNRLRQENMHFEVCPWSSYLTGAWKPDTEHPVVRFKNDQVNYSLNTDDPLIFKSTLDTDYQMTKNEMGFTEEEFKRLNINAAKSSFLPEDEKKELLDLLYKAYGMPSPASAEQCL
Procedure, shortened: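 Calf intestine adenosine deaminase; substrate and inhibitor kinetic parameters measured spectrophotometrically.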

[1] = Ability of inhibit mammalian uridine phosphorylase

| SMILES | VR (Human alphaherpesvirus 2) | VR (Measles morbillivirus) | VR (Human respirovirus 3) | VR (Vaccinia virus) | Ki (Adenosine deaminase) [µM] | Ki [1] [µM] |
| --- | --- | --- | --- | --- | --- | --- |
| Nc1ncnc2c1ncn2[C@@H]1C=C(CO)[C@@H](O)[C@H]1O [NEOPLANOCIN A] | 1.39 | 0.75 | 1.6 | 1.38 | – | – |
| Nc1ccn(C2CC(O)C(O)C(COP(=O)(O)O)O2)c(=O)n1 (stereo not given) | – | 0.06 | 0.28 | 0.25 | – | – |
| OCC1OC(n2cnc3c(O)ncnc32)CC(O)C1O (stereo not given) | 0.07 | 0 | 0.06 | 0.1 | – | – |
| Nc1ncnc2c1ncn2C1CC(O)C(O)C(COP(=O)(O)O)O1 (stereo not given) | 0.44 | 0.24 | 0.16 | 0 | – | – |
| Nc1ccn(C2CC(O)C(O)C(CO)O2)c(=O)n1 (stereo not given) | 0 | 0.5 | 0.15 | 0 | – | – |
| Nc1ncnc2ncn(C3CC(O)C(O)C(CO)O3)c12 (stereo not given) | 0.08 | 0 | 0 | 0.22 | – | – |
| OC[C@H]1O[C@@H](n2cnc3c(O)ncnc32)[C@H](O)[C@@H]1O [INOSINE] | – | – | – | – | 500 | – |
| O=c1ccn(C2CC(O)C(O)C(COP(=O)(O)O)O2)c(=O)[nH]1 (stereo not given) | 0.74 | 0.44 | 0.64 | 0.28 | – | – |
| O=c1ccn(C2CC(O)C(O)C(CO)O2)c(=O)[nH]1 (stereo not given) | 0.06 | 0 | 0 | 0.25 | – | – |
| Cc1cn(C2CC(O)C(O)C(CO)O2)c(=O)[nH]c1=O (stereo not given) | – | – | – | – | – | 12 |
| Nc1nc(O)c2ncn(C3CC(O)C(O)C(CO)O3)c2n1 (stereo not given) | 1.06 | 0.3 | 0 | 0.19 | – | – |
| Nc1ncnc2c1ncn2C1CC(O)C(O)C(CO)O1 (stereo not given) | 0 | 0.9 | 0.35 | 0 | – | – |
| Nc1nc(Cl)nc2c1ncn2C1CC(O)C(O)C(CO)O1 (stereo not given) | 0.34 | 0.05 | 0 | 0.04 | – | – |
| OC[C@H]1O[C@@H](n2cnc3c(O)ncnc32)C[C@@H]1O [DEOXYINOSINE] | – | – | – | – | 150 | – |
| Nc1nc(N)c2ncn(C3CC(O)C(O)C(CO)O3)c2n1 (stereo not given) | 0.62 | 0.54 | 0.25 | 0.22 | – | – |
